Results published in ChEMBL document CHEMBL3286320, “Design, Synthesis, and Optimization of Balanced Dual NK1/NK3 Receptor Antagonists” (ACS Med Chem Lett, 2014).

Tests used:
[1] = target: Substance-P receptor (Homo sapiens, UniProt P25103); assay: Displacement of [125I]-Bolton Hunter-substance P from human NK1 receptor expressed in human U373MG cells; format: cell-based, U-373MG ATCC
How it was run: (§1)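 Radioligand binding on membranes: NK1 on membranes from U-373MG cells, which express the receptor endogenously; NK3 on membranes from CHO cells stably expressing the recombinant human receptor.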

[2] = target: T1, Neuromedin-K receptor (Homo sapiens, UniProt P29371); assay: Displacement of [3H]-SR142801 from human NK3 receptor expressed in recombinant CHO cells; format: cell-based; how it was run: as §1
T1 sequence (P29371 whole entry): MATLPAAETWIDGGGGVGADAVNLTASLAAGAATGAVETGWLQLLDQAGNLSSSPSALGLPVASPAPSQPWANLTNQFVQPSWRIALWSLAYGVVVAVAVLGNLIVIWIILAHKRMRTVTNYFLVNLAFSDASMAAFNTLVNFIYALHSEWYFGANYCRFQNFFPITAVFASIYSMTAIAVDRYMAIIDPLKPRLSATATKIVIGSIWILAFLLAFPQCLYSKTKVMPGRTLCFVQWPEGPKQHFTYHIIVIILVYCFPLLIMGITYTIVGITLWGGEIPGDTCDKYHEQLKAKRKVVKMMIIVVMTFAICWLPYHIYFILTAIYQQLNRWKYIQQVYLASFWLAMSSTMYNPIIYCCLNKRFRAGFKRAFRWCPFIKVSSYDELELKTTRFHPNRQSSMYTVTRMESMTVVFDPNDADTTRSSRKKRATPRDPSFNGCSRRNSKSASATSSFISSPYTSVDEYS

Substance-P receptor, sequence (P25103 whole entry): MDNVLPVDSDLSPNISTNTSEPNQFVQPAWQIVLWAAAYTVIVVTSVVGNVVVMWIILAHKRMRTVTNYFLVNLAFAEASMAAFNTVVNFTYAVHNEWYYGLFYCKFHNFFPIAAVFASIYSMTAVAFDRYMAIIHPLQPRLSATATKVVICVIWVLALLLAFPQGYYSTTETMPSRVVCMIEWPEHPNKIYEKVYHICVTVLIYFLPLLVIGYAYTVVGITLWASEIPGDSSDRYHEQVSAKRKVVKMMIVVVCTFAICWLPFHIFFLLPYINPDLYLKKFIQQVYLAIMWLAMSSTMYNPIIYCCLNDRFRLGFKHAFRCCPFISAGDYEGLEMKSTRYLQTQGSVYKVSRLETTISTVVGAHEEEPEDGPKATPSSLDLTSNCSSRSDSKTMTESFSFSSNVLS

Row | Ki [1] | Ki [2] | Structure (SMILES)
1 | 126 nM | 63.1 nM | CN1C(=O)OC2(CCN(CC[C@@](C)(C(=O)N[C@@H](Cc3ccccc3)C(=O)NCCN)c3ccc(Cl)c(Cl)c3)CC2)c2cc(F)ccc21
2 | 398 nM | 10000 nM | CN1C(=O)OC2(CCN(CC[C@](C)(C(=O)N[C@@H](Cc3ccccc3)C(=O)NCCN)c3ccc(Cl)c(Cl)c3)CC2)c2cc(F)ccc21
3 | 631 nM | 2000 nM | CN1C(=O)OC2(CCN(CC[C@](C)(C(=O)N[C@H](Cc3ccccc3)C(=O)NCCN)c3ccc(Cl)c(Cl)c3)CC2)c2cc(F)ccc21
4 | 20 nM | 50.1 nM | CN1C(=O)OC2(CCN(CC[C@@](C)(C(=O)N[C@H](Cc3ccccc3)C(=O)NCCN)c3ccc(Cl)c(Cl)c3)CC2)c2cc(F)ccc21
5 | 63.1 nM | 1580 nM | CN1C(=O)OC2(CCN(CCC[C@@](C)(C(=O)N[C@H](Cc3ccccc3)C(=O)NCCN)c3ccc(Cl)c(Cl)c3)CC2)c2cc(F)ccc21
6 | 31.6 nM | 2.51 nM | CN1C(=O)OC2(CCN(CC[C@@](C)(C(=O)N[C@H](Cc3ccccc3)C(=O)NCCO)c3ccc(Cl)c(Cl)c3)CC2)c2cc(F)ccc21

Continued, compound first:

Row | Structure (SMILES) | Ki [1] | Ki [2]
7 | CN(C)CCNC(=O)[C@@H](Cc1ccccc1)NC(=O)[C@](C)(CCN1CCC2(CC1)OC(=O)N(C)c1ccc(F)cc12)c1ccc(Cl)c(Cl)c1 | 39.8 nM | 31.6 nM
8 | CN1C(=O)OC2(CCN(CC[C@H](C(=O)N(C)[C@@H](Cc3ccccc3)C(=O)NCCN)c3ccc(Cl)c(Cl)c3)CC2)c2cc(F)ccc21 | 200 nM | 1260 nM
9 | CN1C(=O)OC2(CCN(CCC[C@@H](C(=O)N(C)[C@@H](Cc3ccccc3)C(=O)NCCN)c3ccc(Cl)c(Cl)c3)CC2)c2cc(F)ccc21 | 50.1 nM | 3980 nM
10 | CN1C(=O)OC2(CCN(CCC[C@H](C(=O)N(C)[C@@H](Cc3ccccc3)C(=O)NCCN)c3ccc(Cl)c(Cl)c3)CC2)c2cc(F)ccc21 | 398 nM | 6310 nM
11 | CN1C(=O)OC2(CCN(CC[C@@](C)(C(=O)N[C@H](C(=O)NCCN)c3ccccc3)c3ccc(Cl)c(Cl)c3)CC2)c2cc(F)ccc21 | 251 nM | 39.8 nM
12 | CN1C(=O)OC2(CCN(CCC[C@@](C)(C(=O)N[C@H](C(=O)NCCN)c3ccccc3)c3ccc(Cl)c(Cl)c3)CC2)c2cc(F)ccc21 | 316 nM | 794 nM
13 | CNCCNC(=O)[C@@H](Cc1ccccc1)NC(=O)[C@](C)(CCN1CCC2(CC1)OC(=O)N(C)c1ccc(F)cc12)c1ccc(Cl)c(Cl)c1 | 15.8 nM | 20 nM
14 | CN(C)CCNC(=O)[C@@H](Cc1ccccc1)NC(=O)[C@](C)(CCCN1CCC2(CC1)OC(=O)N(C)c1ccc(F)cc12)c1ccc(Cl)c(Cl)c1 | 20 nM | 1000 nM
15 | CN1C(=O)OC2(CCN(CCC[C@@](C)(C(=O)N[C@H](Cc3ccccc3)C(=O)NCCO)c3ccc(Cl)c(Cl)c3)CC2)c2cc(F)ccc21 | 15.8 nM | 126 nM
16 | CN1C(=O)OC2(CCN(CC[C@@](C)(C(=O)N(C)[C@H](Cc3ccccc3)C(=O)NCCN)c3ccc(Cl)c(Cl)c3)CC2)c2cc(F)ccc21 | 2.51 nM | 7.94 nM
17 | CN1C(=O)OC2(CCN(CC[C@@](C)(C(=O)N(C)[C@H](Cc3ccccc3)C(=O)NCCCN)c3ccc(Cl)c(Cl)c3)CC2)c2cc(F)ccc21 | 3.98 nM | 25.1 nM
18 | CN1C(=O)OC2(CCN(CC[C@@H](C(=O)N(C)[C@@H](Cc3ccccc3)C(=O)NCCN)c3ccc(Cl)c(Cl)c3)CC2)c2cc(F)ccc21 (mixture of isomers) | 126 nM | 1580 nM
19 | CN1C(=O)OC2(CCN(CC[C@@H](C(=O)N(C)[C@H](C(=O)NCCN)c3ccccc3)c3ccc(Cl)c(Cl)c3)CC2)c2cc(F)ccc21 (racemic) | 631 nM | 2510 nM
